Screening data as filed in PubChem BioAssay.
UPR XBP1 act: adaptive UPR (XBP1) activation; CHO-XBP1 luciferase reporter, IRE1-XBP1 UPR activation, luminescence; percent of tunicamycin response, DMSO as zero; activation, % at 20 µM; actives 0.33% (n = 330,000);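 active = versus positive control, 20 µM dose yields 30% or more activation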
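Assay system: CHO-XBP1 luciferase reporter cells; Schedule: 6 h treatment, 37 °C; Detection: glow luminescence from Steady-Glo reagent; Benchmarks: high control tunicamycin 10 µg/mL final, low control DMSO vehicle only.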
697 NFkB inh: lowers PMA/ionomycin-induced NF-kB signal in 697 B cells; 697 B-cell NF-kB luciferase reporter, 16 h; inhibition, % at 4 µM; actives 0.33% (n = 330,000); in the data active = inhibition above about 35%
CHOP UPR activ: apoptotic UPR (CHOP) activation | AID 449763 | activation, % at 10 µM | actives 0.34% (n = 330,000) | CHO-CHOP luciferase reporter, luminescence; percent of tunicamycin response over DMSO baseline;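 active = at 10 µM dose, activation of 40% or more, normalized to positive control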
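measured by = luciferase luminescence | assay system = CHO-CHOP cells, stable luciferase reporter of PERK-eIF2a-CHOP signalling | amount = 500 reporter cells seeded per well | timing = 6 h compound exposure at 37 °C after overnight seeding | controls = positive tunicamycin 10 µg/mL, negative DMSO alone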
Jurkat NFkB inh: lowers PMA/ionomycin-induced NF-kB signal in Jurkat cells; PMA/ionomycin-induced NF-kB luciferase reporter, luminescence; inhibition, % at 4 µM; actives 0.53% (n = 330,000); AID 435003; in the data active = inhibition above about 50%
CHOP inh: inhibitors of CHOP induction in ER stress response | actives 3.8% (n = 220,000) | inhibition, % at 10 µM | CHO-K1 CHOP-promoter luciferase, tunicamycin-induced, 15-18 h;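 active = compounds that reduced the stress-induced luciferase reporter signal by more than about 70% of percent inhibition, limit read from the data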
697 NFkB conf: inhibitors of the PMA/ionomycin-induced NF-kB reporter in 697 B cells, retest; shares compounds with 697 NFkB inh; 697 B-cell NF-kB luciferase, 16 h; actives 35% (n = 2,000); inhibition, % at 4 µM; AID 449746; in the data active = inhibition mostly above about 28%, no sharp cut-off; inactive = mostly below about 22%
Each line names hits and unclear results; the compound was inactive in the other large screens (follow-up assays come after a bar, where shown). Shown is part of a subset that was picked to be rich in hits.

C=CCn1c(SCC(=O)c2ccc(O)c(O)c2)nnc1-c1cccc(C)c1	none (no result: CHOP inh)
COc1ccc(CCNC(=O)c2cc(-c3ccco3)on2)cc1OC	697 NFkB inh 50 | 697 NFkB conf inactive
CCN(CC)S(=O)(=O)c1ccc(S(=O)(=O)NCC2CCCO2)cc1 (centres undefined)	none (no result: CHOP inh)
CC(C)c1nc(Cl)c(C#N)c2c1CCC2	none
CCOCCCNC(=O)CSCc1nc(-c2ccc(SC)cc2)oc1C	none
CC(On1c(-c2ccccc2)nc2ccc(Cl)cc21)C(=O)O (centres undefined)	none
Cc1ccc(S(=O)(=O)N2CCC(C(=O)Nc3ccccc3N3CCCC3)CC2)cc1C	none (no result: CHOP inh)
NS(=O)(=O)c1ccc(CCNC(=O)CSc2nc3ccsc3c(=O)n2CC2CCC(C(=O)O)CC2)cc1 (centres undefined)	697 NFkB inh 36 | 697 NFkB conf inactive
CC(C)N(C(=O)CN1CCC(c2nc3ccccc3[nH]2)CC1)C(C)C	none (no result: CHOP inh)
CCn1c(SCC(=O)NCc2ccccc2)nc2ccccc2c1=O	none
O=C1NN(c2cccc(Br)c2)C(=O)/C1=C\c1ccccc1	none (no result: CHOP inh)
COc1ccc(-c2nn(C)c(=O)c3ccccc23)cc1CNS(C)(=O)=O	none
N#Cc1ccccc1OCC(=O)OCC(=O)N1CCN(C(=O)c2ccco2)CC1	none
CC(=O)N1N=C(c2ccco2)CC1c1cccs1 (centres undefined)	none
Cc1ccc(N=Nc2ccc(O)cc2)c(Br)c1	none (no result: CHOP inh) | 697 NFkB conf inactive
CCn1c(C(=O)N2CCc3ccccc3C2)cc2oc3ccccc3c21	none
COc1ccc(CN(C)C(=O)CCCNC(=O)c2ccc(Cl)cc2)cc1	none (no result: CHOP inh)
CC1CN(S(=O)(=O)c2cccc(C(=O)OCc3cc(=O)oc4cc(O)ccc34)c2)CC(C)O1 (centres undefined)	none (no result: CHOP inh)
CCOc1cccc2sc(N(CCCN(C)C)C(=O)c3ccc(S(=O)(=O)N(C)Cc4ccccc4)cc3)nc12	none (no result: CHOP inh)
O=c1cc(-c2ccc(O)c(O)c2)oc2ccc3ccccc3c12	none (no result: CHOP inh) | 697 NFkB conf inactive
Cn1c(=O)cc(OCC(=O)NCc2ccccn2)c2ccccc21	none
CCC(=O)N1c2ccccc2C(N(C(C)=O)c2ccccc2)CC1C (centres undefined)	697 NFkB inh 37.3 | 697 NFkB conf 45.0
CC(=O)c1ccc(OCC(=O)N2CCN(S(=O)(=O)c3ccc(C)cc3C)CC2)cc1	none (no result: CHOP inh)
COc1cccc(NC(=O)Cc2ccccc2)c1	none
O=C(Nc1nc2ccc(Cl)cc2s1)c1ccco1	none | 697 NFkB conf inactive
O=C(Cc1cccs1)NCc1ccc(Cl)cc1Cl	none (no result: CHOP inh)
CN(C)c1cc[n+](Cc2c(Cl)cccc2Cl)cc1	697 NFkB inh 45 | 697 NFkB conf 39
Cn1c(=N)n(CC(=O)c2ccc(Br)cc2)c2ccccc21	none (no result: CHOP inh) | 697 NFkB conf inactive
O=Cc1c[nH]c2ccc(C(=O)c3ccccc3)cc12	none (no result: CHOP inh)
N#Cc1ccccc1Cn1c(=O)n(CCCC(=O)NCc2ccc3c(c2)OCO3)c(=O)c2ccccc21	none
c1ccc(OCCOc2cccc3cccnc23)cc1	none
Cc1nn(-c2ccc(N3CCOCC3)nn2)c(C)c1CCC(=O)Nc1ccc(F)cc1	none (no result: CHOP inh)
CCOC(=O)C1CCN(C(=O)COC(=O)CN(C)S(=O)(=O)c2ccc(NC(C)=O)cc2)CC1	none (no result: CHOP inh)
Cc1csc(NC(=O)CSc2nnc(-c3ccoc3C)o2)n1	none
CC(OC(=O)c1ccccc1C(=O)N(C)c1ccccc1)C(=O)Nc1ccccc1[N+](=O)[O-] (centres undefined)	none (no result: CHOP inh)
O=c1cc(Nc2ccc3c(c2)OCCO3)[nH]c(=O)n1-c1ccc(Br)cc1	none
O=C(Nc1ccc2ccccc2n1)c1ccccc1Cl	none (no result: CHOP inh) | 697 NFkB conf inactive
COCCNc1nnc(SCC(=O)NC(=O)c2ccccc2)s1	none (no result: CHOP inh)
COc1ccc(-c2nc(-c3cccc(C)c3)no2)cc1OC	none
O=C(CN1C(=O)C2CC=CCC2C1=O)Nc1nnc(C2CC2)s1 (centres undefined)	none (no result: CHOP inh)
Cc1cc(NC(=O)CCCN2C(=O)/C(=C/c3ccccc3Cl)SC2=S)no1	697 NFkB inh 60 (no result: CHOP inh) | 697 NFkB conf 68
Cc1ccc(C(=O)OCC(=O)N2CCCC2)cc1	none (no result: CHOP inh)
O=C(c1cc2nc(-c3ccccc3)cc(-c3ccccc3)n2n1)N1CCN(C(=O)c2ccco2)CC1	697 NFkB inh 42 | 697 NFkB conf 36
CCc1ccc(NC(=O)c2cnn(-c3ccccc3)c2C2CCNCC2)cc1	none
O=CN1c2ccccc2CSc2ccccc21	none (no result: CHOP inh)
CC(C)NC(=S)NC(c1ccccc1)(c1ccccc1)c1ccccc1	none (no result: CHOP inh)
CNC(=O)n1cc(C)c(-c2cccs2)n1	none
C/C(=N\NC(=O)c1cc(C)nc2ccccc12)c1ccncc1	none (no result: CHOP inh)
CC(C)C(=O)N1CCN(c2ccc(NC(=O)c3ccc([N+](=O)[O-])o3)cc2Cl)CC1	none (no result: UPR XBP1 act, 697 NFkB inh, CHOP UPR activ, Jurkat NFkB inh)
Cn1c(=O)[nH]c(=O)c2c1nc(N/N=C/c1ccncc1)n2Cc1ccc(Cl)cc1	697 NFkB inh 37.7 | 697 NFkB conf inactive
Brc1ccc(-c2noc3c2-c2nc(-c4ccccc4)sc2CC3)cc1	none (no result: CHOP inh)
COCCNC(=O)CSCc1nc(-c2ccc(SC)cc2)oc1C	697 NFkB inh 83.7 | 697 NFkB conf 72.4
Cc1ccc(S(=O)(=O)N(C)C)cc1NC(=O)COC(=O)CSc1ccccc1	none (no result: CHOP inh)
COc1ccc(-c2nn(C)c(=O)c3ccccc23)cc1NS(C)(=O)=O	697 NFkB inh 38 | 697 NFkB conf 32
COc1cccc(CN2C(=O)[C@@H]3Cc4c([nH]c5ccccc45)C(C)(C)N3C2=O)c1	none (no result: CHOP inh)
CC(=O)c1cccc(NC(=O)CSc2nnc(-c3cccnc3)o2)c1	none
CCOc1cc(/C=N/NC(=O)c2cc(-c3cccc(OC)c3)nc3ccccc23)ccc1O	none (no result: CHOP inh)
CC(OC(=O)CSc1ccc([N+](=O)[O-])cc1)C(=O)NCc1ccccc1 (centres undefined)	none (no result: CHOP inh)
Cc1ccc(-c2nn3c(C)nnc3c3ccccc23)cc1S(=O)(=O)N1CCN(CCO)CC1	697 NFkB inh 37 | 697 NFkB conf 37
COc1ccc(NC(=O)C2CCCN(S(C)(=O)=O)C2)cc1OC (centres undefined)	none (no result: CHOP inh)
CCOC(=O)CN(C(=O)COc1nc(-c2ccccc2)cc(C)c1C#N)c1ccccc1C	none
O=C1N/C(=C\c2ccccc2)c2ccccc21	none (no result: CHOP inh)
CCc1ccc(/C=C2\SC(=S)N(CCCC(=O)Nc3ccc(C(=O)O)cc3)C2=O)cc1	697 NFkB inh 73 (no result: CHOP inh) | 697 NFkB conf 84
CCc1ccc2[nH]c3nc(N/N=C/c4cccc(O)c4)nnc3c2c1	697 NFkB inh 60 (no result: CHOP inh) | 697 NFkB conf 76
O=C(C1CN(C(=O)c2cc3cc(Cl)ccc3o2)c2ccccc2O1)N1CCCCC1 (centres undefined)	none (no result: CHOP inh)
